Results: ChEMBL document CHEMBL4020708, “Studies of CDK 8/19 inhibitors: Discovery of novel and selective CDK8/19 dual inhibitors and elimination of their CYP3A4 time-dependent inhibition potential” (Bioorg Med Chem, 2017)
Converted amounts (≈) assume the structure as drawn.

Legend:
[1] = Solubility of the compound at pH 6.8; format: physicochemical; conditions: buffer
Method in brief: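 Compound added from DMSO solution to JP 2nd disintegration fluid (pH 6.8) and incubated. Precipitate removed by filtration, and filtrate concentration measured by plate reader or HPLC.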

[2] = target: Cyclin-dependent kinase 8 (Homo sapiens, UniProt P49336); assay: Inhibition of CDK8 in human SW480 cells assessed as reduction in IFN-gamma induced STAT1 phosphorylation at Ser727 residues preincubated for 2 hrs followed by IFN-gamma addition measured after 1 hr by In-cell western assay; format: cell-based
Sequence of Cyclin-dependent kinase 8 (P49336 whole entry): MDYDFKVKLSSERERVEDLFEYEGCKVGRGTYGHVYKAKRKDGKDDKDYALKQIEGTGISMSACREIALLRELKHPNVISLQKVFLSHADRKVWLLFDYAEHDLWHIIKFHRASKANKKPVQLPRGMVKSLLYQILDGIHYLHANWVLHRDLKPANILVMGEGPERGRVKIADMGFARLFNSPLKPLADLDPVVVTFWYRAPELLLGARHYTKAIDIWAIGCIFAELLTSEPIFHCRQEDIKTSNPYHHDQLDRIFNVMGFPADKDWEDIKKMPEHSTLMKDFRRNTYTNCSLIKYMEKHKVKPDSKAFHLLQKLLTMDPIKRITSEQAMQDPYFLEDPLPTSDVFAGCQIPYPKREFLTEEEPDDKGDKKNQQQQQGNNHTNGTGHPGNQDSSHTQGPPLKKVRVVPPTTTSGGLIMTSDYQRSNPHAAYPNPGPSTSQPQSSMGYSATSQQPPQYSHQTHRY
Method in brief: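 SW480 cells kept in L-15 with 10% FBS at 37 °C and plated at 6000 cells/well overnight. Compound applied 2 h, then 10 ng/mL IFN-γ for 1 h. Cells fixed, permeabilized and blocked, then probed overnight at 4 °C with anti-pSTAT1 Ser727. IRDye 800CW secondary plus DRAQ5 for DNA, Odyssey imaging.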

[3] = target: CDK8/Cyclin C (Homo sapiens, UniProt P49336); assay: Inhibition of kinase tracer 236 binding to full length N terminal GST-tagged human CDK8 (1 to 464 end residues) /CycC ( 1 to 283 end residues) expressed in baculovirus expression system after 60 min by TR-FRET assay
Sequence of CDK8/Cyclin C (P49336 whole entry): as above
Sequence of CDK8/Cyclin C (P24863 whole entry, further chain): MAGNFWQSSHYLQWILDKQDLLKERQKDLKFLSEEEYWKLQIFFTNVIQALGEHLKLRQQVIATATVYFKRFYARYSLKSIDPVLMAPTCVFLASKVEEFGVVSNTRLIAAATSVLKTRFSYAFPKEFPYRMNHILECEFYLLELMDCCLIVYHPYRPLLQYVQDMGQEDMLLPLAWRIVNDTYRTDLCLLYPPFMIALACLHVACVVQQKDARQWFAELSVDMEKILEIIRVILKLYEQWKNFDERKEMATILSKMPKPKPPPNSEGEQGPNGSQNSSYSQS
Method in brief: (§1)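 TR-FRET ligand displacement using 20 nM GST-CDK8/CycC or GST-CDK19/CycC, 20 nM Kinase Tracer 236 and Tb-anti-GST antibody. Buffer 25 mM HEPES, 10 mM MgCl₂, 2 mM DTT, 0.01% Tween-20. Incubated 60 min at rt.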

[4] = target: CYP3A4 (Homo sapiens, UniProt P08684); assay: Time-dependent inhibition of CYP3A4 in human liver microsomes assessed as reduction in testosterone to 6beta-hydroxytestosterone conversion by measuring remaining activity at 30 uM preincubated for 60 mins followed by testosterone addition measured after 20 mins in presence of NADPH by UPLC analysis relative to control; format: ADME; conditions: probe testosterone (6beta-hydroxylation), read-out: Activity
Sequence of CYP3A4 (P08684 whole entry): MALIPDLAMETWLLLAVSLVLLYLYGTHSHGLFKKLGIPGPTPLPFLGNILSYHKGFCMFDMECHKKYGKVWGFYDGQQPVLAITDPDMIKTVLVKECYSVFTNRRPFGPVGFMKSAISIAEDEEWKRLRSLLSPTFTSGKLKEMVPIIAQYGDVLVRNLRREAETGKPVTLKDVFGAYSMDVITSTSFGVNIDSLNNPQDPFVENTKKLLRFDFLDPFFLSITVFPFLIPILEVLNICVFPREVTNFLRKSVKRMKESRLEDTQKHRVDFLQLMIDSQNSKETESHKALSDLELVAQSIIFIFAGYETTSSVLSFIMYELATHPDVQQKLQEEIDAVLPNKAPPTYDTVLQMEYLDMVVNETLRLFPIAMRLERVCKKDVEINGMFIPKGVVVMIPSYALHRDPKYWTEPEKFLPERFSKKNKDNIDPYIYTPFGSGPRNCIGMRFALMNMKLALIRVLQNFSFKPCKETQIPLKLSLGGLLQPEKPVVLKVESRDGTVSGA
Method in brief: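 Compound at 30 μM preincubated with human liver microsomes in phosphate buffer pH 7.4 at 37 °C for 0 or 60 min with an NADPH-generating system. Testosterone then added for 20 min, and 6β-hydroxytestosterone measured by UPLC. Activity expressed as % of DMSO control; % remaining taken after 60 min preincubation.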

[5] = test system: Liver; assay: Intrinsic clearance in mouse liver microsomes at 1 umol/L after 15 to 30 mins in presence of NADPH by LC/MS/MS analysis; format: ADME, microsome; conditions: 1 µM
Method in brief: (§2)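 Human or mouse liver microsomes at 0.2 mg/mL protein in 50 mmol/L phosphate buffer pH 7.4 with 1 μmol/L compound. Reaction started with an NADPH-generating system and stopped at 15 and 30 min with acetonitrile. LC/MS/MS readout. Intrinsic clearance taken as initial metabolic velocity (slope of concentration-time) divided by compound concentration.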

[6] = MRT in mouse at 1 mg/kg, po administered as cassette dose measured up to 8 hrs by LC/MS/MS analysis; format: ADME, organism-based; conditions: in vivo
Method in brief: (§3)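 Cassette dosing to non-fasted mice, 1 mg/kg po (0–8 h). Plasma obtained from blood by centrifugation, deproteinized with acetonitrile, centrifuged, and the supernatant analysed by LC/MS/MS.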

[7] = AUC (0 to 8 hrs) in mouse at 1 mg/kg, po administered as cassette dose by LC/MS/MS analysis; format: ADME, organism-based; set-up: time < 8 hr, dose 1 mg/kg, route oral; conditions: in vivo; method in brief: as §3
[8] = test system: Liver; assay: Intrinsic clearance in human liver microsomes at 1 umol/L after 15 to 30 mins in presence of NADPH by LC/MS/MS analysis; format: ADME, microsome; conditions: 1 µM; method in brief: as §2
[9] = Oral bioavailability in mouse at 1 mg/kg administered as cassette dose measured up to 8 hrs by LC/MS/MS analysis; format: ADME, organism-based; conditions: in vivo
Method in brief: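 Bioavailability from mouse cassette dosing, 0.1 mg/kg iv and 1 mg/kg po, non-fasted animals. Plasma was deproteinized with acetonitrile and compound quantified by LC/MS/MS.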

[10] = Total clearance in mouse at 1 mg/kg, po administered as cassette dose measured up to 8 hrs by LC/MS/MS analysis; format: ADME, organism-based; conditions: in vivo
[11] = Cmax in mouse at 1 mg/kg, po administered as cassette dose measured up to 8 hrs by LC/MS/MS analysis; format: ADME, organism-based; set-up: dose 1 mg/kg, route oral; conditions: in vivo; method in brief: as §3
[12] = test system: Plasma; assay: Drug level in mouse plasma treated with (E)-3-(4-(1-Methyl-1H-pyrazol-4-yl)pyridin-3-yl)-N-(4-(morpholinomethyl)phenyl)acrylamide at 1 mg/kg, po administered as cassette dose measured up to 8 hrs by LC/MS/MS analysis; format: ADME, organism-based; conditions: in vivo; method in brief: as §3
[13] = target: Cyclin-C/Cyclin-dependent kinase 19 (Homo sapiens, UniProt Q9BWU1); assay: Inhibition of kinase tracer 236 binding to GST-tagged CDK19/CycC (unknown origin) after 60 min by TR-FRET assay; format: protein-complex assay; method in brief: as §1
Sequence of Cyclin-C/Cyclin-dependent kinase 19 (Q9BWU1 whole entry): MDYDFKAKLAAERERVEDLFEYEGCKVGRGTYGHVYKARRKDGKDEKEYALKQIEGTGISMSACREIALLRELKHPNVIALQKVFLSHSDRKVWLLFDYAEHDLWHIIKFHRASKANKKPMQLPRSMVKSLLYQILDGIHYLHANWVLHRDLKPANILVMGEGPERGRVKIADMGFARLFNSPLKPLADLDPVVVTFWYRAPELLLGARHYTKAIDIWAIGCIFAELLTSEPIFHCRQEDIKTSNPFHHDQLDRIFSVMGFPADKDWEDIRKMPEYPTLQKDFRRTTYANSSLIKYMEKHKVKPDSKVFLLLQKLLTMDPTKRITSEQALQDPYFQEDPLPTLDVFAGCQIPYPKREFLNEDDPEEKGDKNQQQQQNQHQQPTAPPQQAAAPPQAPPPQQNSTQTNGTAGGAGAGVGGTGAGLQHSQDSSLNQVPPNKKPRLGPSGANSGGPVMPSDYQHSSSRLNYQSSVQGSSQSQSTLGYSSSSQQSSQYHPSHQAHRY
Sequence of Cyclin-C/Cyclin-dependent kinase 19 (P24863 whole entry, further chain): as the sequence (P24863 whole entry, further chain) above

| Structure (SMILES) | EC50 [2] [nM] | IC50 [3] [nM] | activity at 20 min, 30 µM [4] [%] | further results |
| --- | --- | --- | --- | --- |
| Cn1cc(-c2ccncc2/C=C/C(=O)Nc2ccc(CN3CCC(F)(F)C3)cc2)cn1 | 17 | 6.2 | 69 | solubility [1]: 33 µg/mL (≈ 77.9 µM) |
| COc1ccc(-c2ccncc2/C=C/C(=O)Nc2ccc(CN3CCOCC3)cc2)s1 | 97 | 28 |  |  |
| Cn1cnc2ccc(-c3ccncc3/C=C/C(=O)Nc3ccc(CN4CCOCC4)cc3)cc21 | 2.4 | 2.5 |  |  |
| Cn1cc(-c2ccnc(O)c2/C=C/C(=O)Nc2ccc(CN3CCOCC3)cc2)cn1 | > 10000 | > 10000 | 89 |  |
| Cn1cc(-c2ccncc2/C=C/C(=O)Nc2ccc3c(c2)CCN(CC(F)(F)F)C3)cn1 | 7 | 4.5 | 91 | solubility [1]: > 81 µg/mL |
| NC(=O)c1ccc(-c2ccncc2/C=C/C(=O)Nc2ccc(CN3CCOCC3)cc2)s1 | 690 | 8.3 |  |  |
| Cn1cnc2cc(-c3ccncc3/C=C/C(=O)Nc3ccc(CN4CCOCC4)cc3)ccc21 | > 10000 | 4800 |  |  |
| O=C(/C=C/c1cnccc1-c1cnn(Cc2ccccc2)c1)Nc1ccc(CN2CCOCC2)cc1 | 28 | 4.5 |  | intrinsic clearance [5]: 118 µL/min/mg; MRT [6]: 1.2 h; AUC(0-t) at 8 h [7]: 26.9 ng·h/mL; microsomal intrinsic clearance [8]: 78 µL/min/mg; bioavailability [9]: 15.5%; CL/F [10]: 96.1 mL/min/kg; Cmax [11]: 15.7 ng/mL |
| O=C(/C=C/c1cnccc1-c1cnn(CC(F)(F)F)c1)Nc1ccc(CN2CCOCC2)cc1 | 150 | 28 |  |  |
| CC1COCCN1Cc1ccc(NC(=O)/C=C/c2cnccc2-c2cnn(C)c2)cc1 (stereo unspecified) | 27 | 20 | 59 | solubility [1]: > 75 µg/mL |
| Cn1cc(-c2ccncc2/C=C/C(=O)Nc2ccccc2)cn1 | 110 | 51 | 97 | solubility [1]: 26 µg/mL (≈ 85.4 µM) |
| O=C(/C=C/c1cnccc1-c1cnsc1)Nc1ccc(CN2CCOCC2)cc1 | 110 | 27 |  |  |
| Cn1cc(-c2c(F)cncc2/C=C/C(=O)Nc2ccc(CN3CCOCC3)cc2)cn1 | 3.6 | 5.2 | 60 |  |
| Cn1cc(-c2ccncc2/C=C/C(=O)Nc2ccc(CNCCO)cc2)cn1 |  |  |  | Drug metabolism [12]: Metabolite_Detected |
| O=C(/C=C/c1cnccc1-c1cnn(C2CC2)c1)Nc1ccc(CN2CC3CC2CO3)cc1 (stereo unspecified) | 3.1 | 9.6 | 101 | solubility [1]: > 92 µg/mL |
| O=C(/C=C/c1cnccc1-c1ccc2[nH]cnc2c1)Nc1ccc(CN2CCOCC2)cc1 | 10 | 1.5 |  |  |
| Cn1cc(-c2ccncc2/C=C/C(=O)Nc2ccc3c(c2)CN(CC(F)(F)F)CC3)cn1 | 8.4 | 3.2 | 22 | solubility [1]: 8.9 µg/mL (≈ 20.2 µM) |
| Cn1cc(-c2ccncc2/C=C/C(=O)Nc2ccc(CN3C4CCC3COC4)cc2)cn1 | 17 | 6.3 | 99 |  |

| Structure (SMILES) | EC50 [2] [nM] | IC50 [3] [nM] | activity at 20 min, 30 µM [4] [%] | further results |
| --- | --- | --- | --- | --- |
| Cn1cc(-c2ccncc2/C=C/C(N)=O)cn1 | > 10000 | > 10000 |  |  |
| O=C(/C=C/c1cnccc1-c1cnn(C2CC2)c1)Nc1ccc(CN2CC3CC(C2)O3)cc1 | 5.5 | 6.7 | 108 | solubility [1]: 60 µg/mL (≈ 136 µM) |
| CC1CN(Cc2ccc(NC(=O)/C=C/c3cnccc3-c3cnn(C)c3)cc2)CCO1 (stereo unspecified) | 16 | 6.7 | 84 |  |
| O=C(/C=C/c1cnccc1-c1cncs1)Nc1ccc(CN2CCOCC2)cc1 | 140 | 41 |  |  |
| Cn1cc(-c2ccncc2CCC(=O)Nc2ccc(CN3CCOCC3)cc2)cn1 | 95 | 41 | 71 | IC50 [13]: 50 nM |
| Cn1cc(-c2cc[n+]([O-])cc2/C=C/C(=O)Nc2ccc(CN3CCOCC3)cc2)cn1 |  |  |  | Drug metabolism [12]: Metabolite_Detected |
| O=C(/C=C/c1cnccc1-c1cn[nH]c1)Nc1ccc(CN2CCOCC2)cc1 | 21 to 370 | 0.54 to 80 |  | intrinsic clearance [5]: 6.7 µL/min/mg; Drug metabolism [12]: Metabolite_Detected; microsomal intrinsic clearance [8]: 5.1 µL/min/mg; IC50 [13]: 100 nM |
| Cn1cc(-c2ccncc2/C=C/C(=O)Nc2ccc(CN3CC(F)(F)C3)cc2)cn1 | 84 | 11 | 98 | solubility [1]: 44 µg/mL (≈ 107 µM) |
| O=C(/C=C/c1cnccc1-c1cnn(C2CC2)c1)Nc1ccc(CN2CCOCC2)cc1 | 11 | 6.4 | 54 | intrinsic clearance [5]: 64 µL/min/mg; MRT [6]: 1.5 h; AUC(0-t) at 8 h [7]: 340 ng·h/mL; microsomal intrinsic clearance [8]: 25 µL/min/mg; IC50 [13]: 7.6 nM; bioavailability [9]: 51.2%; CL/F [10]: 25.4 mL/min/kg; Cmax [11]: 208 ng/mL |
| COc1ncc(-c2ccncc2/C=C/C(=O)Nc2ccc(CN3CCOCC3)cc2)s1 | 12 | 8.1 |  |  |
| O=C(/C=C/c1cncc(F)c1-c1cnn(C2CC2)c1)Nc1ccc(CN2CCOCC2)cc1 | 2.3 | 6.5 | 46 |  |
| O=C(/C=C/c1cnccc1-c1cnn(C(F)F)c1)Nc1ccc(CN2CCOCC2)cc1 | 11 to 50 | 6.4 to 24 |  |  |
| Cn1cc(-c2ccncc2/C=C/C(=O)Nc2ccc(CN3CC4CC3CO4)cc2)cn1 (stereo unspecified) | 19 | 16 | 100 | solubility [1]: > 82 µg/mL |
| Cn1cc(-c2ccncc2/C=C/C(=O)Nc2ccc(CN3CCOCC3=O)cc2)cn1 |  |  |  | Drug metabolism [12]: Metabolite_Detected |
| Cn1cc(-c2cc(N)ncc2/C=C/C(=O)Nc2ccc(CN3CCOCC3)cc2)cn1 | 1300 | 990 |  |  |
| O=C(/C=C/c1cnccc1-c1cnn(C2CC2)c1)Nc1ccc2c(c1)CCN(CC(F)(F)F)C2 | 14 | 7.1 | 88 | solubility [1]: 3.9 µg/mL (≈ 8.34 µM) |
| O=C(CCc1cnccc1-c1cnn(C2CC2)c1)Nc1ccc(CN2CCOCC2)cc1 | 130 | 29 | 59 | IC50 [13]: 41 nM |
